ChEMBL document CHEMBL3244368, “[3-(1,4-Cyclohexadienyl)-L-alanine,8-lysine]vasopressin: synthesis and some pharmacological properties” (J Med Chem, 1979)
Starred links: 1 amine or outer side, 2 acyl side, 3 side chain; linkers in the order of their positions; H or OH if unused. Positions of bridges follow the written chain, without caps; N, C: chain ends. Non-standard residues stand in square brackets, D forms with d. Residues, ends and D or L forms follow the SMILES beside them. X1 = O=C([C@H](CC1=CCC=CC1)N[*:1])[*:2]; 2Thi = N[C@@H](Cc1cccs1)C(=O)O

Tests used:
Gallus gallus = organism: Gallus gallus; test: Vasodepressor activity in chicken; assay type: functional
Rattus norvegicus [1] = test: Antidiuretic activity in iv dosed water loaded rat; assay type: functional, Urine
How it was run: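 Water-loaded rats under ethanol anesthesia, peptide given intravenously. Potency referenced to the USP Posterior Pituitary Reference Standard.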

Rattus norvegicus [2] = organism: Rattus norvegicus; test: Vasopressor activity in phenoxybenzamine-treated rat; assay type: functional
How it was run: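 Phenoxybenzamine-treated rats under urethane anesthesia. Potency referenced to the USP Posterior Pituitary Reference Standard.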

[3] = Oxytocic activity in isolated rat uterus strips in Mg2+-free van Dyke-Hastings solution
[4] = Stability of the compound in 0.2 M potassium phosphate buffer at pH 7.7 assessed as hydrolysis by measuring Ile/Phe + DiHPe level in presence of alpha-amylase preparation; assay type: ADME
[5] = Stability of the compound in 0.2 M potassium phosphate buffer at pH 7.7 assessed as hydrolysis by measuring Tyr level in presence of alpha-amylase preparation; assay type: ADME
[6] = Stability of the compound in 0.2 M potassium phosphate buffer at pH 7.7 assessed as hydrolysis by measuring Leu/Lys level in presence of alpha-amylase preparation; assay type: ADME
[7] = Stability of the compound in 0.2 M potassium phosphate buffer at pH 7.7 assessed as hydrolysis by measuring Gly level in presence of alpha-amylase preparation; assay type: ADME
[8] = Oxytocic activity in isolated rat uterus strips in Mg2+-free solution
[9] = Stability of the compound in phosphate buffer at pH 7.5 in presence of rat kidney homogenates; assay type: ADME, tissue-based; conditions: tissue homogenate
How it was run: (§1)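 DiHPhe incubated with rat kidney or liver homogenate in phosphate buffer, pH 7.5, then checked for conversion to Phe.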

[10] = Stability of the compound in phosphate buffer at pH 7.5 in presence of rat liver homogenates; assay type: ADME, tissue-based; conditions: tissue homogenate; how it was run: as §1
[11] = Stability of the compound in 0.2 M potassium phosphate buffer at […] assessed as hydrolysis by measuring Tyr level in presence of alpha-amylase preparation and cyclohexadiene; assay type: ADME
How it was run: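 Aspergillus oryzae α-amylase preparation, 1 mg per 0.9 µmol peptide, in potassium phosphate buffer pH 7, with 1,4-cyclohexadiene (10 µL) and toluene, under N2, 37 °C, 17 h. Adjusted to pH 2.2 for amino acid analysis. Phe from a control of constituent amino acids plus enzyme subtracted to give Phe in residue 3.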

[12] = Stability of the compound in potassium phosphate buffer at pH 7 assessed as hydrolysis by measuring Phe level in presence of alpha-amylase preparation and cyclohexadiene
[13] = Stability of the compound in potassium phosphate buffer at pH 7 assessed as hydrolysis by measuring DiHPe level in presence of alpha-amylase preparation and cyclohexadiene

Row | Compound | Activity (Gallus gallus) [U/mg] | Activity (Rattus norvegicus [1]) [U/mg] | Activity (Rattus norvegicus [2]) [U/mg] | Activity [3] [U/mg] | also measured
1 | N=C(N)NCCC[C@H](NC(=O)[C@@H]1CCCN1C(=O)[C@@H]1CSSC[C@H](N)C(=O)N[C@@H](Cc2ccc(O)cc2)C(=O)N[C@@H](Cc2ccccc2)C(=O)N[C@@H](CCC(N)=O)C(=O)N[C@@H](CC(N)=O)C(=O)N1)C(=O)NCC(N)=O [VASOPRESSIN] | 57 | 429 | 380 | 16 | –
2 | NCCCC[C@H](NC(=O)[C@@H]1CCCN1C(=O)[C@@H]1CSSC[C@H](N)C(=O)N[C@@H](Cc2ccc(O)cc2)C(=O)N[C@@H](Cc2ccccc2)C(=O)N[C@@H](CCC(N)=O)C(=O)N[C@@H](CC(N)=O)C(=O)N1)C(=O)NCC(N)=O [LYPRESSIN] | 40 | 212 | 258 | 5 | Drug degradation [4]: 113 mol%; Drug degradation [5]: 100 mol%; Drug degradation [6]: 101 mol%; Drug degradation [7]: 73 mol%
3 | NCCCC[C@H](NC(=O)[C@@H]1CCCN1C(=O)[C@@H]1CSSC[C@H](N)C(=O)N[C@@H](Cc2ccc(O)cc2)C(=O)N[C@@H](Cc2ccc(O)cc2)C(=O)N[C@@H](CCC(N)=O)C(=O)N[C@@H](CC(N)=O)C(=O)N1)C(=O)NCC(N)=O (H-CYYQNCPKG-NH2; disulfide 1-6) | 0.08 | 0.18 | 0.07 | – | Activity [8]: <=0.01 U/mg
4 | NCCCC[C@H](NC(=O)[C@@H]1CCCN1C(=O)[C@@H]1CSSC[C@H](N)C(=O)N[C@@H](Cc2ccc(O)cc2)C(=O)N[C@@H](Cc2cccs2)C(=O)N[C@@H](CCC(N)=O)C(=O)N[C@@H](CC(N)=O)C(=O)N1)C(=O)NCC(N)=O (H-CY[2Thi]QNCPKG-NH2; disulfide 1-6) | 87 | 332 | 243 | 19 | –
5 | N[C@@H](CC1=CCC=CC1)C(=O)O | – | – | – | – | Stability [9]: Stable; Stability [10]: Stable
6 | NCCCC[C@H](NC(=O)[C@@H]1CCCN1C(=O)[C@@H]1CSSC[C@H](N)C(=O)N[C@@H](Cc2ccc(O)cc2)C(=O)N[C@@H](CO)C(=O)N[C@@H](CCC(N)=O)C(=O)N[C@@H](CC(N)=O)C(=O)N1)C(=O)NCC(N)=O (H-CYSQNCPKG-NH2; disulfide 1-6) | <0.01 | 0.08 | <0.01 | <0.01 | –
7 | CC[C@H](C)[C@@H]1NC(=O)[C@H](Cc2ccc(O)cc2)NC(=O)[C@@H](N)CSSC[C@@H](C(=O)N2CCC[C@H]2C(=O)N[C@@H](CCCNC(=N)N)C(=O)NCC(N)=O)NC(=O)[C@H](CC(N)=O)NC(=O)[C@H](CCC(N)=O)NC1=O [ARGIPRESTOCIN] (H-CYIQNCPRG-NH2; disulfide 1-6) | 286 | 245 | 243 | 114 | –
8 | CC[C@H](C)[C@@H]1NC(=O)[C@H](Cc2ccc(O)cc2)NC(=O)[C@@H](N)CSSC[C@@H](C(=O)N2CCC[C@H]2C(=O)N[C@@H](CCCCN)C(=O)NCC(N)=O)NC(=O)[C@H](CC(N)=O)NC(=O)[C@H](CCC(N)=O)NC1=O (H-CYIQNCPKG-NH2; disulfide 1-6) | 190 | 24 | 130 | 78 | –
9 | NCCCC[C@H](NC(=O)[C@@H]1CCCN1C(=O)[C@@H]1CSSC[C@H](N)C(=O)N[C@@H](Cc2ccc(O)cc2)C(=O)N[C@@H](CC2=CCC=CC2)C(=O)N[C@@H](CCC(N)=O)C(=O)N[C@@H](CC(N)=O)C(=O)N1)C(=O)NCC(N)=O (H-CY[X1]QNCPKG-NH2; disulfide 1-6) | – | 125 | 129 | 6 | Drug degradation [11]: 89 mol%; Drug degradation [12]: 8.7 mol%; Drug degradation [13]: 66 mol%
